Experimental data: the M2OR odorant receptor database

Target: T1, OR52D1 (Homo sapiens) (UniProt Q9H346)
T1 sequence (whole entry): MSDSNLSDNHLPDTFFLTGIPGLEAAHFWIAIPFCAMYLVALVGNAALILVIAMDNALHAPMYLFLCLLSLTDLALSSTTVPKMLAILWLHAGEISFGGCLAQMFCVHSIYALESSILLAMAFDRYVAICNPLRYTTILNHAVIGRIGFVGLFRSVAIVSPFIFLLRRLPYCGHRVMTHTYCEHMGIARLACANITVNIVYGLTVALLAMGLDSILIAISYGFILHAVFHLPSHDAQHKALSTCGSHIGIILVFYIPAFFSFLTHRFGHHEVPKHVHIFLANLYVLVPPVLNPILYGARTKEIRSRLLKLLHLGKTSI
Settings: stereoisomer not certain
Method in brief: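 Each entry records the cell line, G-protein, co-transfected protein and tags used. Methods varied with the source, often transient luciferase assays in mammalian cell lines. A receptor–molecule pair is called responsive (active) if the original authors judged its signal statistically different from baseline and non-responsive (inactive) otherwise.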

Compound | odorant receptor agonist call
CCCCCCC(C)=O | inactive
CC(=O)OCCC(C)C | active
CCCCCCCC(=O)OC | inactive
CCCCCCC(=O)OCC | active
c1ccc2scnc2c1 | active
CC(=O)CCC=C(C)C | active
Cc1occc(=O)c1O | inactive
COc1ccccc1 | active
O=c1ccc2ccccc2o1 | inactive
CCCCCC(=O)OC | inactive
O=C(O)C=Cc1ccccc1 | active
CCCCC(O)CCC (configuration not stated) | inactive
CCCCCCCC(=O)OCC | inactive
CCCCCC(=O)OCC | active
CC1CCC(C(C)C)C(=O)C1 (configuration not stated) | inactive
CC(=O)C(C)O (configuration not stated) | active
CCCCC(CC)CO (configuration not stated) | inactive
CCCCCCCCCC(=O)[O-].[H+] | inactive
CCCCCCCCCCCC=O | inactive
CCCCCCCC(=O)[O-].[H+] | active
CCCCCCCCO | inactive
CCCC(=O)SC | active
CCCCCCCO | inactive
CCCCCCCCCC(=O)OC | inactive
c1cscn1 | active
CCCC(=O)OCC | active
CCCCCCCCCCO | inactive
